Experimental data as given in ChEMBL document CHEMBL1944580, “Synthesis of novel sulfonamide-1,2,4-triazoles, 1,3,4-thiadiazoles and 1,3,4-oxadiazoles, as potential antibacterial and antifungal agents. Biological evaluation and conformational analysis studies” (2012).
Values after ≈ are worked out from the molar mass of the structure shown.

Experiments:
[1] = tested on: Enterobacter cloacae; assay: Antibacterial activity against Enterobacter cloacae human isolate treated for 24 hrs followed by sub-cultivated for 72 hrs by micro dilution method; format: functional
In short: (§1)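 2 µl from each well was serially subcultured into 100 µl fresh broth per well and incubated a further 72 h. MBC is the lowest concentration with no visible growth, taken as 99.5% killing of the original inoculum. Streptomycin and ampicillin were the positive controls.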

[2] = tested on: Pseudomonas aeruginosa; assay: Antibacterial activity against Pseudomonas aeruginosa ATCC 27853 treated for 24 hrs followed by sub-cultivated for 72 hrs by micro dilution method; format: functional; in short: as §1
[3] = tested on: Aspergillus niger; assay: Antifungal activity against Aspergillus niger ATCC 6275 after 72 hrs by serial dilution method; format: functional; details: ATCC 6275, 72 h
In short: (§2)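 Modified microdilution MIC. Spores were washed from malt agar cultures with sterile 0.85% saline containing 0.1% Tween 80 and adjusted to about 1.0 × 10^5 per 100 µl well in malt broth. Compounds were dissolved in DMSO (1 mg/ml). Plates incubated 72 h at 28 °C. MIC is the lowest concentration with no visible growth under a binocular microscope. Bifonazole and ketoconazole were the references.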

[4] = tested on: Salmonella typhimurium; assay: Antibacterial activity against Salmonella Typhimurium ATCC 13311 treated for 24 hrs followed by sub-cultivated for 72 hrs by micro dilution method; format: functional, Salmonella enterica subsp. enterica serovar Typhimurium; details: Salmonella enterica; in short: as §1
[5] = tested on: Talaromyces funiculosus; assay: Antifungal activity against Penicillium funiculosum ATCC 36839 after 72 hrs by serial dilution method; format: functional; details: ATCC 36839, 72 h; in short: as §2
[6] = tested on: Fulvia fulva; assay: Antifungal activity against Fulvia fulva after 72 hrs by serial dilution method; format: functional; in short: as §2
[7] = tested on: Micrococcus flavus; assay: Antibacterial activity against Micrococcus flavus ATCC 10240 after 24 hrs by micro dilution method; format: functional; details: ATCC 10240, 24 h
In short: (§3)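 Microdilution MIC in 96-well plates. Bacterial suspensions adjusted in sterile saline to 1.0 × 10^5 CFU/ml, giving 1.0 × 10^4 cfu per well in LB broth. Compounds tested at up to 1 mg/ml. Plates incubated 24 h. MIC taken as the lowest concentration with no visible growth under a binocular microscope. OD at 655 nm was also read against a blank and the positive control. Streptomycin and ampicillin were the positive controls.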

[8] = tested on: Bacillus cereus; assay: Antibacterial activity against Bacillus cereus clinical isolate treated for 24 hrs followed by sub-cultivated for 72 hrs by micro dilution method; format: functional; in short: as §1
[9] = tested on: Trichoderma viride; assay: Antifungal activity against Trichoderma viride IAM 5061 after 72 hrs by serial dilution method; format: functional; details: IAM 5061, 72 h; in short: as §2
[10] = tested on: Trichoderma viride; assay: Antifungal activity against Trichoderma viride IAM 5061 treated for 72 hrs followed by sub-cultivated for 5 days by serial dilution method; format: functional
In short: (§4)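 MFC obtained after the 72 h, 28 °C malt-broth microdilution (spore inoculum about 1.0 × 10^5 per well, compounds from 1 mg/ml DMSO). 2 µl was serially subcultured into 100 µl broth per well and incubated a further 5 days at 28 °C. MFC is the lowest concentration with no visible growth, taken as 99.5% killing of the original inoculum.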

[11] = tested on: Micrococcus flavus; assay: Antibacterial activity against Micrococcus flavus ATCC 10240 treated for 24 hrs followed by sub-cultivated for 72 hrs by micro dilution method; format: functional; in short: as §1
[12] = tested on: Penicillium ochrochloron; assay: Antifungal activity against Penicillium ochrochloron ATCC 9112 treated for 72 hrs followed by sub-cultivated for 5 days by serial dilution method; format: functional; in short: as §4
[13] = tested on: Fulvia fulva; assay: Antifungal activity against Fulvia fulva treated for 72 hrs followed by sub-cultivated for 5 days by serial dilution method; format: functional; in short: as §4
[14] = tested on: Aspergillus flavus; assay: Antifungal activity against Aspergillus flavus ATCC 9643 treated for 72 hrs followed by sub-cultivated for 5 days by serial dilution method; format: functional; in short: as §4
[15] = tested on: Pseudomonas aeruginosa; assay: Antibacterial activity against Pseudomonas aeruginosa ATCC 27853 after 24 hrs by micro dilution method; format: functional; details: ATCC 27853, 24 h; in short: as §3
[16] = tested on: Staphylococcus aureus; assay: Antibacterial activity against Staphylococcus aureus ATCC 6538 treated for 24 hrs followed by sub-cultivated for 72 hrs by micro dilution method; format: functional; in short: as §1
[17] = tested on: Escherichia coli; assay: Antibacterial activity against Escherichia coli ATCC 35210 after 24 hrs by micro dilution method; format: functional; details: ATCC 35210, 24 h; in short: as §3
[18] = tested on: Listeria monocytogenes; assay: Antibacterial activity against Listeria monocytogenes NCTC 7973 treated for 24 hrs followed by sub-cultivated for 72 hrs by micro dilution method; format: functional; in short: as §1
[19] = tested on: Aspergillus niger; assay: Antifungal activity against Aspergillus niger ATCC 6275 treated for 72 hrs followed by sub-cultivated for 5 days by serial dilution method; format: functional; in short: as §4
[20] = tested on: Bacillus cereus; assay: Antibacterial activity against Bacillus cereus clinical isolate after 24 hrs by micro dilution method; format: functional; in short: as §3
[21] = tested on: Aspergillus flavus; assay: Antifungal activity against Aspergillus flavus ATCC 9643 after 72 hrs by serial dilution method; format: functional; details: ATCC 9643, 72 h; in short: as §2
[22] = tested on: Aspergillus fumigatus; assay: Antifungal activity against Aspergillus fumigatus human isolate after 72 hrs by serial dilution method; format: functional; in short: as §2
[23] = tested on: Talaromyces funiculosus; assay: Antifungal activity against Penicillium funiculosum ATCC 36839 treated for 72 hrs followed by sub-cultivated for 5 days by serial dilution method; format: functional; in short: as §4
[24] = tested on: Penicillium ochrochloron; assay: Antifungal activity against Penicillium ochrochloron ATCC 9112 after 72 hrs by serial dilution method; format: functional; details: ATCC 9112, 72 h; in short: as §2
[25] = tested on: Listeria monocytogenes; assay: Antibacterial activity against Listeria monocytogenes NCTC 7973 after 24 hrs by micro dilution method; format: functional; details: NCTC 7973, 24 h; in short: as §3
[26] = tested on: Enterobacter cloacae; assay: Antibacterial activity against Enterobacter cloacae human isolate after 24 hrs by micro dilution method; format: functional; in short: as §3
[27] = tested on: Aspergillus versicolor; assay: Antifungal activity against Aspergillus versicolor ATCC 11730 treated for 72 hrs followed by sub-cultivated for 5 days by serial dilution method; format: functional; in short: as §4
[28] = tested on: Escherichia coli; assay: Antibacterial activity against Escherichia coli ATCC 35210 treated for 24 hrs followed by sub-cultivated for 72 hrs by micro dilution method; format: functional; in short: as §1
[29] = tested on: Aspergillus fumigatus; assay: Antifungal activity against Aspergillus fumigatus human isolate treated for 72 hrs followed by sub-cultivated for 5 days by serial dilution method; format: functional; in short: as §4
[30] = tested on: Staphylococcus aureus; assay: Antibacterial activity against Staphylococcus aureus ATCC 6538 after 24 hrs by micro dilution method; format: functional; details: ATCC 6538, 24 h; in short: as §3
[31] = tested on: Aspergillus versicolor; assay: Antifungal activity against Aspergillus versicolor ATCC 11730 after 72 hrs by serial dilution method; format: functional; details: ATCC 11730, 72 h; in short: as §2
[32] = tested on: Salmonella typhimurium; assay: Antibacterial activity against Salmonella Typhimurium ATCC 13311 after 24 hrs by micro dilution method; format: functional, Salmonella enterica subsp. enterica serovar Typhimurium; details: Salmonella enterica, ATCC 13311, 24 h; in short: as §3

Compound	MBC [1] [µM]	MBC [2] [µM]	MIC [3] [µM]	MBC [4] [µM]	MIC [5] [µM]	MIC [6] [µM]	MIC [7] [µM]	MBC [8] [µM]	MIC [9] [µM]	MFC [10] [µM]	MBC [11] [µM]	MFC [12] [µM]	MFC [13] [µM]	MFC [14] [µM]	MIC [15] [µM]	MBC [16] [µM]	MIC [17] [µM]	MBC [18] [µM]	MFC [19] [µM]	MIC [20] [µM]	further results
CCn1c(Cc2cc(OC)c(OC)cc2S(=O)(=O)N(C)C)n[nH]c1=O	540 (≈ 200 µg/mL)	540 (≈ 200 µg/mL)	270 (≈ 100 µg/mL)	540 (≈ 200 µg/mL)	140 (≈ 51.9 µg/mL)	270 (≈ 100 µg/mL)	400 (≈ 148 µg/mL)	810 (≈ 300 µg/mL)	140 (≈ 51.9 µg/mL)	270 (≈ 100 µg/mL)	400 (≈ 148 µg/mL)	270 (≈ 100 µg/mL)	270 (≈ 100 µg/mL)	450 (≈ 167 µg/mL)	400 (≈ 148 µg/mL)	540 (≈ 200 µg/mL)	270 (≈ 100 µg/mL)	540 (≈ 200 µg/mL)	450 (≈ 167 µg/mL)	270 (≈ 100 µg/mL)	MIC [21]: 270 µM (≈ 100 µg/mL); MIC [22]: 140 µM (≈ 51.9 µg/mL); MFC [23]: 270 µM (≈ 100 µg/mL); MIC [24]: 140 µM (≈ 51.9 µg/mL); MIC [25]: 400 µM (≈ 148 µg/mL); MIC [26]: 540 µM (≈ 200 µg/mL); MFC [27]: 450 µM (≈ 167 µg/mL); MBC [28]: 270 µM (≈ 100 µg/mL); MFC [29]: 270 µM (≈ 100 µg/mL); MIC [30]: 270 µM (≈ 100 µg/mL); MIC [31]: 140 µM (≈ 51.9 µg/mL); MIC [32]: 400 µM (≈ 148 µg/mL)
CCCn1c(Cc2cc(OC)c(OC)cc2S(=O)(=O)N(C)C)n[nH]c1=O	780 (≈ 300 µg/mL)	780 (≈ 300 µg/mL)	130 (≈ 50 µg/mL)	650 (≈ 250 µg/mL)	130 (≈ 50 µg/mL)	260 (≈ 100 µg/mL)	650 (≈ 250 µg/mL)	650 (≈ 250 µg/mL)	70 (≈ 26.9 µg/mL)	130 (≈ 50 µg/mL)	650 (≈ 250 µg/mL)	390 (≈ 150 µg/mL)	260 (≈ 100 µg/mL)	260 (≈ 100 µg/mL)	650 (≈ 250 µg/mL)	390 (≈ 150 µg/mL)	650 (≈ 250 µg/mL)	780 (≈ 300 µg/mL)	260 (≈ 100 µg/mL)	260 (≈ 100 µg/mL)	MIC [21]: 130 µM (≈ 50 µg/mL); MIC [22]: 130 µM (≈ 50 µg/mL); MFC [23]: 260 µM (≈ 100 µg/mL); MIC [24]: 130 µM (≈ 50 µg/mL); MIC [25]: 650 µM (≈ 250 µg/mL); MIC [26]: 650 µM (≈ 250 µg/mL); MFC [27]: 390 µM (≈ 150 µg/mL); MBC [28]: 650 µM (≈ 250 µg/mL); MFC [29]: 260 µM (≈ 100 µg/mL); MIC [30]: 260 µM (≈ 100 µg/mL); MIC [31]: 130 µM (≈ 50 µg/mL); MIC [32]: 650 µM (≈ 250 µg/mL)
COc1cc(Cc2n[nH]c(=O)n2C(C)C)c(S(=O)(=O)N(C)C)cc1OC	390 (≈ 150 µg/mL)	390 (≈ 150 µg/mL)	260 (≈ 100 µg/mL)	390 (≈ 150 µg/mL)	260 (≈ 100 µg/mL)	260 (≈ 100 µg/mL)	390 (≈ 150 µg/mL)	780 (≈ 300 µg/mL)	30 (≈ 11.5 µg/mL)	70 (≈ 26.9 µg/mL)	390 (≈ 150 µg/mL)	390 (≈ 150 µg/mL)	260 (≈ 100 µg/mL)	390 (≈ 150 µg/mL)	390 (≈ 150 µg/mL)	390 (≈ 150 µg/mL)	390 (≈ 150 µg/mL)	390 (≈ 150 µg/mL)	390 (≈ 150 µg/mL)	260 (≈ 100 µg/mL)	MIC [21]: 260 µM (≈ 100 µg/mL); MIC [22]: 30 µM (≈ 11.5 µg/mL); MFC [23]: 260 µM (≈ 100 µg/mL); MIC [24]: 130 µM (≈ 50 µg/mL); MIC [25]: 390 µM (≈ 150 µg/mL); MIC [26]: 390 µM (≈ 150 µg/mL); MFC [27]: 390 µM (≈ 150 µg/mL); MBC [28]: 390 µM (≈ 150 µg/mL); MFC [29]: 130 µM (≈ 50 µg/mL); MIC [30]: 390 µM (≈ 150 µg/mL); MIC [31]: 130 µM (≈ 50 µg/mL); MIC [32]: 390 µM (≈ 150 µg/mL)
